Assay results from the array DNA melting data of Ke et al. (doi:10.1101/2024.01.08.574731).

Experiments:
[1] = folding enthalpy; higher = less favourable; fluorescence melt of hairpins on a sequencing array, two-state fit; settings: sodium 0.088 M
How it was run: (§1)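 Cy3 signals were normalised both to pre-quench Cy3 and to control constructs. They came from library hairpins carrying annealed Cy3 and quencher oligos on a sequenced MiSeq flow cell, imaged in 50 mM Na-HEPES pH 8.0, 25 mM NaCl, in 2.5 °C steps up to 60 °C. Bootstrapped two-state fits gave melting temperature and folding enthalpy, and four replicates were combined by inverse variance. Fitted temperatures were then raised by 9.35 °C to match UV melts.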

[2] = melting temperature; fluorescence melt of hairpins on a sequencing array, two-state fit, raised by 9.35 °C to match UV melts; settings: sodium 0.088 M
How it was run: as §1

Sequence | folding enthalpy [1] | Tm [2]
GATAGCGAAAGCTGATC ((((((....))).))) | -13.2 kcal/mol | 38.9 °C
GATAGCGGAAACGCCATC (((.(((....))).))) | -15.5 kcal/mol | 35.1 °C
GATAGGCGAAAGCCAATC (((.(((....))).))) | -19 kcal/mol | 43 °C
GATAGGGGAAACCCTACC (.(((((....))))).) | -16.8 kcal/mol | 31.1 °C
GATAGGGGAAACCCTGTC ((.((((....)))).)) | -25.4 kcal/mol | 43.7 °C
GATATCGGAAACGACATC (((.(((....))).))) | -27.9 kcal/mol | 32.7 °C
GATATGGGAAACCATGTC ((.((((....)))).)) | -29 kcal/mol | 41.8 °C
GATATGGGAAACTATATC (((((.(....).))))) | -23.2 kcal/mol | 33.8 °C
GATCAAAAAATTGATC ((((((....)))))) | -17.5 kcal/mol | 32.4 °C
GATCAAAAATTTGATC ((((((....)))))) | -28.7 kcal/mol | 39 °C
GATCAAAATATTGATC ((((((....)))))) | -26.6 kcal/mol | 38.6 °C
GATCAAACCATTGATC ((((((....)))))) | -31.2 kcal/mol | 42.1 °C
GATCAAACCGTTGATC ((((((....)))))) | -30.6 kcal/mol | 42 °C
GATCAAACTATTGATC ((((((....)))))) | -30.1 kcal/mol | 40.3 °C
GATCAAACTGTTGATC ((((((....)))))) | -25.7 kcal/mol | 41 °C
GATCAAAGACTTGATC ((((((....)))))) | -25.1 kcal/mol | 39.2 °C
GATCAAAGCATTGATC ((((((....)))))) | -36.8 kcal/mol | 43.7 °C
GATCAAAGGATTGATC ((((((....)))))) | -19.1 kcal/mol | 40.9 °C
GATCAAAGGCTTGATC ((((((....)))))) | -31.5 kcal/mol | 41 °C
GATCAAAGGGTTGATC ((((((....)))))) | -28.3 kcal/mol | 39.1 °C
GATCAAATACTTGATC ((((((....)))))) | -33.2 kcal/mol | 39.9 °C
GATCAAATTGTTGATC ((((((....)))))) | -28.3 kcal/mol | 41.8 °C
GATCAACAAATTGATC ((((((....)))))) | -31.3 kcal/mol | 36.4 °C
GATCAACAAGTTGATC ((((((....)))))) | -34.2 kcal/mol | 51.8 °C

Sequence | folding enthalpy [1] | Tm [2]
GATCAACAATTGATC ((((((...)))))) | -21.6 kcal/mol | 33.4 °C
GATCAACACCTTGATC ((((((....)))))) | -32.7 kcal/mol | 46.7 °C
GATCAACAGGTTGATC ((((((....)))))) | -36.2 kcal/mol | 51.4 °C
GATCAACATATTGATC ((((((....)))))) | -30.2 kcal/mol | 42.6 °C
GATCAACCCGTTGATC ((((((....)))))) | -42 kcal/mol | 53 °C
GATCAACCGAAAGGTATC (((..(((....)))))) | -12.1 kcal/mol | 25.6 °C
GATCAACCGATTGATC ((((((....)))))) | -32.6 kcal/mol | 41.5 °C
GATCAACCGTTGATC ((((((...)))))) | -38.1 kcal/mol | 41.1 °C
GATCAACGAGTTGATC ((((((....)))))) | -51 kcal/mol | 55.6 °C
GATCAACGCCTTGATC ((((((....)))))) | -26 kcal/mol | 46.1 °C
GATCAACGCTTTGATC ((((((....)))))) | -44.1 kcal/mol | 46.4 °C
GATCAACGTTTTGATC ((((((....)))))) | -30.4 kcal/mol | 42.8 °C
GATCAACTAGTTGATC ((((((....)))))) | -38.6 kcal/mol | 56.3 °C
GATCAACTCTTGATC ((((((...)))))) | -35.7 kcal/mol | 42.3 °C
GATCAACTCTTTGATC ((((((....)))))) | -37.5 kcal/mol | 45.1 °C
GATCAACTTTTGATC ((((((...)))))) | -30.7 kcal/mol | 43.2 °C
GATCAAGAATTTGATC ((((((....)))))) | -30.8 kcal/mol | 49 °C
GATCAAGAGTTGATC ((((((...)))))) | -24.8 kcal/mol | 37.8 °C
GATCAAGAGTTTGATC ((((((....)))))) | -29.6 kcal/mol | 41.4 °C
GATCAAGATGTTGATC ((((((....)))))) | -28 kcal/mol | 43.5 °C
GATCAAGCAGTTGATC ((((((....)))))) | -31.8 kcal/mol | 46.6 °C
GATCAAGCGCTTGATC ((((((....)))))) | -51.6 kcal/mol | 55.9 °C
GATCAAGGAAACTTGACC (.(((((....))))).) | -18.7 kcal/mol | 29.8 °C
GATCAAGGAAACTTGGTC ((.((((....)))).)) | -30.5 kcal/mol | 41.5 °C

Sequence | folding enthalpy [1] | Tm [2]
GATCAAGGCGTTGATC ((((((....)))))) | -35.8 kcal/mol | 48.5 °C
GATCAAGGGATTGATC ((((((....)))))) | -26.9 kcal/mol | 44.8 °C
GATCAAGGTATTGATC ((((((....)))))) | -35.2 kcal/mol | 48.7 °C
GATCAAGGTTTTGATC ((((((....)))))) | -29.7 kcal/mol | 45.1 °C
GATCAAGTAGTTGATC ((((((....)))))) | -31.6 kcal/mol | 46.7 °C
GATCAAGTCGTTGATC ((((((....)))))) | -39.2 kcal/mol | 48 °C
GATCAAGTGATTGATC ((((((....)))))) | -32.2 kcal/mol | 47.3 °C
GATCAAGTGCTTGATC ((((((....)))))) | -41.2 kcal/mol | 47.2 °C
GATCAAGTTGTTGATC ((((((....)))))) | -36.6 kcal/mol | 45.1 °C
GATCAATAATTGATC ((((((...)))))) | -23.8 kcal/mol | 40.3 °C
GATCAATACCTTGATC ((((((....)))))) | -34 kcal/mol | 46.5 °C
GATCAATACTTGATC ((((((...)))))) | -30.4 kcal/mol | 42 °C
GATCAATAGTTTGATC ((((((....)))))) | -30.6 kcal/mol | 42.7 °C
GATCAATATCTTGATC ((((((....)))))) | -30.6 kcal/mol | 42.6 °C
GATCAATCACTTGATC ((((((....)))))) | -29.9 kcal/mol | 43.2 °C
GATCAATCCATTGATC ((((((....)))))) | -42.6 kcal/mol | 49.7 °C
GATCAATCGGTTGATC ((((((....)))))) | -42 kcal/mol | 44.4 °C
GATCAATCTCTTGATC ((((((....)))))) | -30.1 kcal/mol | 43.2 °C
GATCAATGCATTGATC ((((((....)))))) | -65.6 kcal/mol | 52.3 °C
GATCAATTACTTGATC ((((((....)))))) | -31.4 kcal/mol | 44 °C
GATCAATTATTGATC ((((((...)))))) | -29.3 kcal/mol | 43.8 °C
GATCAATTCTTTGATC ((((((....)))))) | -35.9 kcal/mol | 47.8 °C
GATCAATTTTTTGATC ((((((....)))))) | -35.1 kcal/mol | 47.3 °C
